Measurements gathered from unrelated publications.
Protocols differ between the studies behind these lines.
Target: Interleukin-1 receptor-associated kinase 1 (IRAK1, Homo sapiens, UniProt P51617)

| Structure (SMILES) | assay | setting | measurement | result |
| --- | --- | --- | --- | --- |
| N#CC1(c2ccccn2)CCN(Cc2cc(C(=O)O)c(=O)n3ccccc23)CC1 | cell-free assay, competition with immobilised ligand | 1 µM | remaining binding | 77% |
| Cc1nn(C)cc1-c1nc2c(N3CCN(Cc4ccc(Cl)cc4)CC3)c(Cl)cnc2[nH]1 | binding, competition with immobilised ligand | 1 µM | remaining binding | 56% |
| COc1ncccc1-c1cnn2ccc(N3CCN(C(=O)OC(C)C)CC3)nc12 | binding, competition with immobilised ligand | 1 µM | remaining binding | 80% |
| Nc1ncc(-c2nc(N3CCOCC3)nc(N3CCOCC3)n2)c(C(F)F)n1 | binding, competition with immobilised ligand | 10 µM | remaining binding | 50% |
| COc1cc(Nc2ncc(F)c(Nc3ccc4c(n3)NC(=O)C(C)(C)O4)n2)cc(OC)c1OC | binding | 10 µM | inhibition | 100% |
| Cn1cc(-c2cccc(N3CCc4c(sc5c4CC(C)(C)C5)C3=O)c2CO)cc(Nc2ccncn2)c1=O | enzyme activity, inhibitor | 1 µM | inhibition | -4% |
| C#Cc1n[nH]c2c(-c3cn(C(C)c4ccccn4)c(=O)[nH]c3=O)cc(F)cc12 (stereo not drawn) | enzyme activity, inhibitor | 1 µM | inhibition | 11.6% |
| O=c1[nH]c2ccccc2n1C1CCN(Cc2ccc(-c3[nH]c4cc5ncnc5cc4nc3-c3ccccc3)cc2)CC1 | cell-free assay | 0.5 µM | remaining signal | 109% |
| Cn1cncc1[C@](O)(COc1ccc(C#N)cc1-c1ccc(OC(F)(F)F)cc1)c1ccc(C#N)cc1 | cell-free assay, competition with immobilised ligand | 1 µM | remaining binding | 83% |
| CC(C)(C)c1cc(C=C(C#N)C#N)cc(Br)c1O | enzyme activity, inhibitor | 0.5 µM | remaining activity | 105% |
| Cn1cc(-c2cc(F)cc(N3CCn4c(cc5c4CCCC5)C3=O)c2CO)cc(Nc2ccc(N3CCN(C4COC4)CC3)cn2)c1=O | enzyme activity, inhibitor | 0.1 µM | inhibition | 2% |
| C#Cc1n[nH]c2c(-c3cn([C@@H](C)c4ccccc4)c(=O)[nH]c3=O)cc(F)cc12 | enzyme activity, inhibitor | 0.1 µM | inhibition | -7% |
